An excerpt weighted towards active compounds, which were near 11% of everything screened.
S1P1 ag-PAM – S1P1 (human) agonism or agonism potentiation; S1P1 CRE-bla cells, forskolin, beta-lactamase FRET, potentiator mode; S1P1 agonist co-added at EC20, 2 nM; 100% = saturating reference agonist, 0% = basal; activation, % at 9.5 µM; 56,000 compounds, 0.57% hits; AID 449;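 active = activation above a cutoff set at the mean activation of all tested compounds plus 3 SD, cut at about 54% in these data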;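 note: forskolin at 4 µM as EC80 and the EC20 agonist is SEW2871; 100% = SEW2871 at its EC100 plus forskolin at EC80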
M1 agonist – activates the M1 muscarinic receptor; 64,000 compounds, 3% hits; CHO-M1 cells, Fluo-4 calcium fluorescence, agonist mode; hits give high values; B-score at 10 µM;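 active = fluorescence rise, raw or as B-score row- and column-corrected plate score, outside the 99.7% band of its plate's samples, either direction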
S1P3 agonist – agonists of human S1P3 receptor; AID 373; activation, % at 4.5 µM; S1P3 NFAT-BLA reporter cells, agonism, FRET ratio; relative to 1 µM S1P, basal subtracted; Q99500; 60,000 compounds, 0.1% hits;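 active = activation above the screen-wide mean plus 3 SD, cut at about 4.5% in these data, passing the limit was not always enough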
Target sequence (Q99500 whole entry, looked up): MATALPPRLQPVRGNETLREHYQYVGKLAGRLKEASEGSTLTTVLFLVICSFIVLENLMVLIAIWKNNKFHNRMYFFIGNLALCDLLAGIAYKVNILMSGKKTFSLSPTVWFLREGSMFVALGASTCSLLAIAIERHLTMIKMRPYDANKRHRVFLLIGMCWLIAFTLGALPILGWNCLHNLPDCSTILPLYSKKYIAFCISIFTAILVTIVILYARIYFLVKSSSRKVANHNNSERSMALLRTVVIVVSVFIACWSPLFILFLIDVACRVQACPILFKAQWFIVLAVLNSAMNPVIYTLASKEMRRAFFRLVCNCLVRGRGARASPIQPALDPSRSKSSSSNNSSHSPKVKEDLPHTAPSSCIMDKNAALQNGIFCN
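material = human S1P3 NFAT-BLA reporter CHO cells | schedule = 4 h compound at 37 °C, 2 h substrate at RT | measured by = fluorescent BLA substrate, ex 405 nm, em 460/535 nm ratio | controls = 1 µM S1P reference | replication = primary once, confirmation triplicate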
D1 mod – allosteric modulators of human D1 dopamine receptor; P21728; HEK293 D1, CRE-luciferase, dopamine EC30 potentiation; actives deviate in either direction; B-score at 10 µM; 58,000 compounds, 5.9% hits;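 active = luminescence count or its row- and column-corrected plate score outside the 99.7% band of the plate's sample wells, on either side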
M1 antag – antagonists of rat M1 muscarinic receptor; CHO-M1 cells, Fluo-4 calcium, ACh EC80 antagonist mode; hits give low values; B-score at 10 µM; 64,000 compounds, 3.4% hits; P08482;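 active = calcium fluorescence response, raw or row-and-column corrected B-score, differing from the plate sample mean either way at a set confidence level, mostly lower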
M1 ag confirm – confirmation of rat M1 muscarinic receptor agonists. shares compounds with M1 agonist. CHO-M1 cells, Fluo-4 calcium fluorescence, agonist mode; actives lie on both sides. fluorescence change (max-min) at 10 µM. 1,700 compounds, 19% hits;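 active = fluorescence change differs from the solvent-only DMSO control mean at a set confidence level in both duplicate runs; inconclusive = differs from solvent-only control mean in just one of two runs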;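 note: an EC20 dose of acetylcholine follows compound addition during the same imaging run; raw fluorescence intensity difference in instrument units with no normalization to controls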
M4 agonist ctr – rat M4 muscarinic agonism, M1 counter-screen | shares compounds with M1 agonist | CHO M4/Gqi5 cells, Fluo-4 calcium fluorescence, agonist mode; actives lie on both sides | fluorescence change (max-min) at 10 µM | 1,700 compounds, 9% hits;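 active = fluorescence change differing from the plate's solvent-only control wells at 99.7% confidence in both duplicates, whether higher or lower; inconclusive = differs from solvent controls in only one of two duplicates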
* hit, by the source's call; ? = inconclusive; . = no result given.

SMILES | S1P1 ag-PAM | M1 agonist | S1P3 agonist | D1 mod | M1 antag | M1 ag confirm | M4 agonist ctr
COc1cccc(N2CCN(C3CC(=O)N(c4cccc(Cl)c4)C3=O)CC2)c1 (centres undefined) | 7 | 0.15 | -4 | . | -0.022 | . | .
COc1ccc(N2C(=O)C3CCCN3C2c2ccccc2Cl)cc1 (centres undefined) | -7 | 0.032 | 0 | -0.24 | -1 | . | .
C=CCN1C(=O)C2C(C(=O)NC)C3C=CC2(O3)C1C(=O)NCc1ccc(OC)cc1 (centres undefined) | . | 0.35 | . | 1.2 | 0.67 | . | .
COc1ccccc1-n1nc(C(=O)O)c2ccccc2c1=O | -3 | 6.6* | -1 | -0.21 | -0.049 | ? | -30
CS(=O)(=O)c1ccc2nc(NC(=O)CC3CCCC3)sc2c1 | 1 | -0.097 | 0 | 1.9 | 0.74 | . | .
COc1cccc(-c2cc(C(=O)N3CCN(c4ncccn4)CC3)c3ccccc3n2)c1 | -19 | 3.1 | -1 | 0.072 | -1.9 | . | .
Cc1ccccc1N1C(=O)c2cccc3c(N(C)CCO)ccc(c23)C1=O | 26 | 91* | -1 | 2.1 | -0.15 | 868* | 912*
Cc1csc(=O)n1CCC(=O)O | -4 | 0.047 | 0 | 0.55 | -0.098 | . | .
O=C(CN1C(=O)C2CC=CCC2C1=O)OCCN1C(=O)c2ccccc2C1=O (centres undefined) | -12 | -0.0084 | 1 | -0.65 | 0.25 | . | .
CC(CCc1ccco1)NC(=O)CSc1cc(=O)n(C)c2ccccc12 (centres undefined) | 3 | 0.7 | -1 | 0.065 | -0.03 | . | .
O=C(CC1Oc2ccccc2NC1=O)NCCCN1CCN(C2CCCCC2)CC1 (centres undefined) | -9 | 2.6 | 0 | 0.72 | 0.27 | . | .
CCOc1ccc2nc(NCCNC(=O)Nc3ccccc3)c(C#N)cc2c1 | 31 | 2.6 | 0 | 0.22 | 0.014 | . | .
Cc1ccc2c(CC(=O)Nc3sccc3C(N)=O)coc2c1 | 11 | -0.9 | -1 | -1.1 | -0.46 | . | .
C=CCn1c(SCC(=O)c2ccc(OC)cc2)nnc1C(C)NC(=O)c1cccs1 (centres undefined) | . | -2.8* | 0 | 0.78 | 0.72 | ? | -52
O=C(Nc1cccc(NC(=O)c2ccc(-c3cccc(Br)c3)o2)c1)c1ccco1 | 2 | 7.8* | 0 | -3.4* | -1.8 | ? | -74
O=C(C1CCCN(S(=O)(=O)c2cccc3cccnc23)C1)N1CCN(c2ccc(F)cc2)CC1 (centres undefined) | 12 | 2.7* | -1 | -2.3* | 0.15 | ? | ?
CC(=O)n1c2ccccc2c2c(C#N)c(N3CCCCC3)sc21 | -6 | -2.3 | -1 | 0.32 | -0.015 | . | .
CCC(=O)c1ccc(OCC(O)Cn2c(C)nc3ccccc32)cc1 (centres undefined) | 23 | 6.8* | -1 | -2.2 | -0.93 | -34* | -96
Cc1cc2ncn(C3CC(=O)N(Cc4ccccc4)C3=O)c2cc1C (centres undefined) | . | 5.8* | 0 | -0.39 | -0.59 | ? | -18
CCCCN(C)Cc1c(O)ccc2c(-c3ccccc3)cc(=O)oc12 | 6 | 8.2* | -1 | . | -3.8* | -2.7 | -21
CC(C)OCCCNc1ncnc2c1[nH]c1ccccc12 | 61 | 3.2* | -1 | -3 | -4.3* | 1.9 | ?
CCOC(=O)c1cc(-c2ccc(/C=N\n3cnnc3)o2)ccc1Cl | 16 | 4.9* | 0 | 0.31 | -0.34 | -27* | -42
O=C(Nc1ccc2nc(-c3ccco3)c(-c3ccco3)nc2c1)N1CCCCCC1 | 5 | 30* | -1 | -4.5* | -4.6* | 362* | ?
O=C(CSc1nnc(C2COc3ccccc3O2)o1)N1CCCc2ccccc21 (centres undefined) | 12 | 2.5* | 0 | 0.22 | -1.2 | ? | -26
CCCC(=O)Nc1c2c(nn1-c1ccc(C)cc1C)CSC2 | -31 | 0.12 | 0 | -0.051 | 0.18 | . | .
SMILES | S1P1 ag-PAM | M1 agonist | S1P3 agonist | D1 mod | M1 antag | M1 ag confirm | M4 agonist ctr
COC(=O)CC1C(=O)NCCN1C(=O)Nc1ccccc1 (centres undefined) | -2 | -0.59 | -1 | -0.19 | 0.65 | . | .
COc1cccc(N2CCN(Cc3coc4c(Cl)cc(Cl)cc4c3=O)CC2)c1 | -5 | -0.28 | 0 | 0.13 | 0.62 | . | .
COc1cc2c(cc1OC)C(COc1ccc(F)cc1)N(C(=O)c1ccco1)CC2 (centres undefined) | . | 7.9* | . | 0.89 | -1.2 | -2.1 | -15
COCc1cc(C)nc2sc(C(=O)OC)c(N)c12 | -53 | 4.4* | 0 | 3 | 0.031 | -5.9 | -40
O=C(CSc1nccc2ccccc12)N1CCN(c2ccccn2)CC1 | 6 | -0.00069 | -1 | -1.1 | -0.013 | . | .
CCSc1nc2ccccc2n1CC(=O)N1CCOCC1 | . | -0.07 | . | 1.3 | -0.0086 | . | .
Cc1ccc(S(=O)(=O)NCCN=C(CN2CCCC2)NS(=O)(=O)c2ccc(C)cc2)cc1 | 10 | -0.16 | 0 | -0.42 | 0.0064 | . | .
Cc1ccc(-c2nnc3c4ccccc4c(C)nn23)cc1S(=O)(=O)N1CCN(CCO)CC1 | -42 | 4.2* | 0 | 2.1 | -1.6 | -0.23 | -20
Cc1cc(C)nc(Sc2c(C)nn(-c3ccccc3)c2C)n1 | -2 | 0.38 | 0 | 0.14 | -1.8 | . | .
Cc1cc(C)c(NC(=O)CSc2nnc(-c3ccncc3)n2Cc2ccco2)c(Cl)c1 | . | 0.031 | . | 0.0025 | -0.36 | . | .
CC1(C(=O)N(c2ccccc2)C(C(=O)NC2CCCC2)c2ccccn2)CC(=O)N=C2C=CC=CN21 (centres undefined) | -20 | -1.1 | 0 | 0.0095 | -1 | . | .
CCOc1cc(C(=O)Nc2ccccc2N2CCN(S(C)(=O)=O)CC2)cc(OCC)c1OCC | 11 | 1.8* | -1 | -0.19 | -0.43 | -20 | -34
COc1cccc(N2CCN(C3CCCC(C)C3)CC2)c1 (centres undefined) | . | 3.6* | -1 | -0.63 | -0.4 | -12 | -24
COc1ccccc1N1CCN(C/C(O)=C(\C#N)c2nc(-c3ccccc3)cs2)CC1 | 24 | 0.0038 | 0 | -0.35 | 0.044 | . | .
O=C(C1CCCN(S(=O)(=O)c2cccc3nsnc23)C1)N1CCN(c2ccccn2)CC1 (centres undefined) | 13 | 3.1* | 0 | -0.036 | -1.4 | -7.6 | -20
COc1ccc(-c2noc(Cc3cccs3)n2)cc1 | 5 | 5.3* | -1 | -0.5 | 0.33 | -17 | ?
CCOC(=O)C1CCCN(Cc2cc(OC)c(O)c(OC)c2)C1 (centres undefined) | -34 | 3.2* | -2 | -0.18 | -0.11 | 60* | -40
CC(C)C(OC(=O)c1ccco1)C(=O)NC1CCCCC1 (centres undefined) | -10 | 2.2* | 1 | -0.74 | 0.25 | -17 | -45
O=C(NCc1ccc2c(c1)OCO2)C1CCN(c2ccc(S(=O)(=O)N3CCCC3)cc2)CC1 | . | 2.6* | . | . | -1.9 | -14 | -33
COC(=O)Nc1nnc(CCc2ccccc2)s1 | -11 | 0.031 | -1 | -0.73 | 0.54 | . | .

From PubChem
